Bioassay records from PubChem BioAssay.
Shown is part of a subset that was picked to be rich in hits.
Ecoli tolC: blocks growth of E. coli BW25113 tolC mutant. growth inhibition, % at 10 µM (by protocol). 2.2% of 65,000 active. OD615;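 active means growth inhibition at or above a cutoff equal to the mean over every tested compound plus 3 SD, cut at about 60% in these data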;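 further: growth measured after 20 h incubation at 37 °C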
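Test system: E. coli BW25113 ΔtolC::kan bacteria | Medium: Kanamycin-containing LB broth (50 µg/mL) | Dosing: One dose of 10 µM final | Times: 20 h incubation with compound, 37 °C | Detection: Optical density read at 615 nm | Read-out basis: Percent growth inhibition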
Phagocyt inh: inhibitors of macrophage phagocytosis; J774A.1 macrophage IgG-bead phagocytosis, imaging; 0.07% of 110,000 active; inhibition, % at 5 µM;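 active means inhibition above the mean of the plate negative controls plus 5 SD, cut at about 13% in these data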;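 further: phagocytic index as fraction of beads internalized from green versus red external bead signal; plate controls were DMSO negative control for no effect and cytochalasin-D positive control for full effect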
E coli WT exp: blocks growth of wild type E. coli BW25113; OD600 absorbance; growth inhibition, % at 100 µM; 0.15% of 98,000 active; AID 710;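 active means growth inhibition above about 50% at one test dose, limit read from the data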;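 further: growth measured after 20 h incubation at 37 °C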
CD11b adhes enh: enhancers of human CD11b/CD18 binding to fibrinogen | activation, % at 10 µM | 0.07% of 93,000 active | K562 CD11b/CD18 adhesion to fibrinogen, ATPlite luminescence | AID 1499;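 active means 10 µM primary screen giving 50% or more activity, confirmed by 40% or more on retest at that dose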
Target sequence (P05107 whole entry, looked up, other chains not shown): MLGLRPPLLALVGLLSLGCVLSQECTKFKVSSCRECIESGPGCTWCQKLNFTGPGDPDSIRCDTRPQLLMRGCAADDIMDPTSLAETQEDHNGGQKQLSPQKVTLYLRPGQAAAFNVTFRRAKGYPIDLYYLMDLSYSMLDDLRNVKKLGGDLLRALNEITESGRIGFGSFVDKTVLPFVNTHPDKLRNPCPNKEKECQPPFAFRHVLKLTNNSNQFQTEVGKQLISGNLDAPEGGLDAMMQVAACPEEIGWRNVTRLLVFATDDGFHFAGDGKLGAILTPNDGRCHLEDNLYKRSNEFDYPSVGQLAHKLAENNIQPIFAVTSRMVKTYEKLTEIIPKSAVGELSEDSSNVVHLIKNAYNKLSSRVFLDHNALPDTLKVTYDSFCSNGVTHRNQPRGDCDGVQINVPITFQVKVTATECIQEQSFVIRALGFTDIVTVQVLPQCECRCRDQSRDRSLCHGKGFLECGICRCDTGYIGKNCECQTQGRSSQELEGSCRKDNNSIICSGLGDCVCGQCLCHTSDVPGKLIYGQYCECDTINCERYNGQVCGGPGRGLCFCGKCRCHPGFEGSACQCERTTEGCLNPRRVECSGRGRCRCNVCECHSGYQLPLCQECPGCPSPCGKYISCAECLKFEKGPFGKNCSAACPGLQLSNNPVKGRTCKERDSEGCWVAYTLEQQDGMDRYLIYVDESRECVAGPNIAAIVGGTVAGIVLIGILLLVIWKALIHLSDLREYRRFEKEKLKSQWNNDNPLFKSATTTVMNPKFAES
Mac1 fbg inh: inhibitors of human CD11b/CD18 binding to fibrinogen; AID 1497; K562 CD11b/CD18 adhesion to fibrinogen, ATPlite luminescence; Mn2+ added to activate the integrin; P05107+P11215; 0.54% of 93,000 active; inhibition, % at 10 µM;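 active means primary inhibition of 50% or more at 10 µM, then 40% or more on retest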
* hit, by the source's call; nt = not tested or not shown; + = active, no number; [ ] = remark or other dose.

SMILES	Ecoli tolC	Phagocyt inh	E coli WT exp	CD11b adhes enh	Mac1 fbg inh
CCc1nnc(NC(=O)c2cccc(C(=O)Nc3nnc(CC)s3)n2)s1	94.0*	-11.2	nt	5.2	21.4
NC1C2CN(c3nc4c(cc3F)c(=O)c(C(=O)O)cn4-c3ccc(F)cc3F)CC12 (centres undefined)	100.0*	-1.0	97.0*	-5.2	8.8
Cc1c(Cl)cccc1NC(=S)N1CCN(Cc2ccc3c(c2)OCO3)CC1	nt	-10.6	nt	3.5	13.5
CNC(=S)N1CCN(c2c(F)cc3c(=O)c(C(=O)O)cn(C4CC4)c3c2OC)CC1C (centres undefined)	nt	-2.5	100.0*	0.7	-4.7
COc1ccc(OC)c(Nc2nc(-c3cccs3)cs2)c1	61.5*	-0.7	-17.0	-2.0	-35.2
Cc1ccc(-c2nnc3sc(CCc4ccccc4)nn23)cc1	67.1*	4.6	-4.0	8.1	-20.2
Cc1ccc2cc(C(c3nnnn3C3CCCC3)N(Cc3cccnc3)Cc3ccco3)c(=O)[nH]c2c1 (centres undefined)	65.3*	3.7	-16.0	4.7	18.6
O=[N+]([O-])c1cccc(S(=O)(=O)Nc2nc3ccccc3nc2Nc2cccc(S(=O)(=O)N3CCCCC3)c2)c1	nt	-3.8	nt	3.6	98.3*
O=C(NC12CC3CC(CC(C3)C1)C2)c1ccccc1O	62.5*	1.3	-3.0	3.7	6.7
Cc1ccc(OCc2nc(-c3ccccn3)no2)c(Br)c1	21.2	-0.1	14.0	-1.9	48.1
Clc1ccc(OCCCNCc2ccccc2)c(Br)c1	nt	0.4	68.0*	-1.7	18.5
Oc1cccc(Nc2nc(NCC3CCCO3)c3ccccc3n2)c1 (centres undefined)	94.0*	nt	38.0	7.9	-16.4
COc1ccccc1-c1cc(C(F)(F)F)nc(N2CCOCC2)n1	61.6*	0.3	12.0	3.8	-2.4
CC(C)CNC(=S)N(Cc1ccco1)Cc1cc2cc3c(cc2[nH]c1=O)OCCO3	nt	-4.1	nt	nt	nt
COc1ccc(Oc2nc(C)cc(C)c2C#N)cc1	2.8	-0.9	10.0	-0.2	5.2
O=c1c2ccccc2nc(SCc2nc3ccccc3s2)n1CCCO	nt	-1.9	nt	0.4	19.2
Cc1cc(Cl)c(OCCCNCc2ccccc2)c(Br)c1	nt	3.2	57.0*	1.4	-4.9
Fc1ccc(NC(=S)Nc2ccc(F)c(Cl)c2)cc1Cl	nt	0.0	89.0*	-6.7	91.8*
Cc1ccc(-c2nc(CSCC(=O)N3CCN(c4ccccn4)CC3)c(C)o2)cc1	12.1	nt	-3.0	-13.5	87.7*
Cc1nnc(SCC(=O)Nc2ccccc2C(=O)NC2CC2)s1	nt	-4.2	nt	2.4	-0.1
O=C(C[n+]1cnn(CC(=O)c2ccc(Cl)cc2Cl)c1)c1ccc([N+](=O)[O-])cc1	nt	-4.3	nt	0.4	-5.1
O=C(c1ccc(COc2ccccc2Br)cc1)N1CCCCC1	nt	0.2	-3.0	-3.3	32.2
CN1c2ccccc2C(O)=C(C(=S)Nc2ccc(Cl)cc2)S1(=O)=O	nt	-0.9	-4.0	-6.1	52.4*
Cc1onc(-c2ccccc2)c1C(=O)NNC(=S)NC(=O)/C=C/c1cccs1	nt	-9.6	nt	4.9	0.7
Cc1nn2c(COc3ccc(NC(=O)c4ccccc4Cl)cc3)nnc2c2ccccc12	nt	-4.5	nt	nt	nt
SMILES	Ecoli tolC	Phagocyt inh	E coli WT exp	CD11b adhes enh	Mac1 fbg inh
Cn1c(C(=O)N2CCc3ccccc3C2)cc2oc3ccccc3c21	68.8*	nt	-22.0	nt	nt
CCOc1ccc(Br)cc1CC(=O)O	1.1	nt	-2.0	nt	nt
O=C(COc1ccccc1N1C(=O)c2ccccc2C1=O)c1ccc(Cl)cc1	nt	6.1*[artifact]	-2.0	-2.6	-40.3
CN(C)c1cccc(C(=O)OCC(=O)Nc2nccs2)c1	nt	4.1	nt	nt	nt
N#CC(C#N)=C(Nc1ccc(F)cc1)SCc1cccc(F)c1	nt	-0.1	nt	nt	nt
COc1ccc(N(Cc2ccccc2)C(=O)CSc2nnc(Cn3nnc4ccccc43)o2)cc1	nt	0.0	-11.0	-2.1	20.8
CCOC(=O)c1cn(-c2nc(-c3ccc(Cl)cc3)cs2)c2c(F)c(N3CC(C)OC(C)C3)c(F)cc2c1=O (centres undefined)	nt	nt	-5.0	nt	nt
CCOC(=O)c1c(NC(=O)C2C3C=CC(C3)C2C(=O)O)sc2c1CCC(C)C2 (centres undefined)	nt	-3.8	nt	nt	nt
Cc1cc(=O)[nH]c(SCC(=O)Nc2nc(-c3ccccc3)cs2)n1	69.5*	-1.3	-2.0	-3.2	12.7
Cc1ccc(S(=O)(=O)N(C)C)cc1NC(=O)CN1C(=O)NC2(CCCc3ccccc32)C1=O (centres undefined)	nt	-5.0	nt	nt	nt
c1ccc(-c2nc(NCC3CCCO3)c3ccccc3n2)nc1 (centres undefined)	-4.1	3.2	19.0	-0.3	-1.6
CCOC(=O)c1c(C)n(C)c2ccc(OCC(O)CN3CCCCCC3)cc12 (centres undefined)	2.3	0.0	-6.0	0.7	0.9
COc1ccc(-c2noc(C)c2-c2ccc3ccccc3n2)c(O)c1	96.2*	-5.7	-5.0	-1.6	47.5
CC(C)c1nc(N2CCOCC2)c(C#N)c2c1CCCC2	64.9*	1.5	-2.0	7.5	10.2
O=C(Nc1ccc(C(F)(F)F)cc1Cl)c1ccc(Cn2cc(Br)cn2)o1	98.8*	-0.1	1.0	-8.8	12.4
CCOc1ccc(NCc2nnc(SCc3ccc(Cl)cc3)n2-c2ccccc2)cc1	nt	-9.1	nt	nt	nt
O=c1[nH]c(=O)n(C2CCCCCC2)c(O)c1C=NCc1ccc(F)cc1	98.5*	-0.8	-10.0	-3.2	7.7
c1ccc(N2CCN(c3nc(NCc4ccco4)c4ccccc4n3)CC2)cc1	2.9	-1.1	-3.0	-6.0	32.0
CCCC1=NN2C(=N)/C(=C\c3ccc(SCc4ccco4)o3)C(=O)N=C2S1	nt	nt	-2.0	4.2	64.5*
CCOC(=O)C(C)Sc1nnc(NC(=O)c2ccc(C)c([N+](=O)[O-])c2)s1 (centres undefined)	nt	-7.6	nt	-4.8	65.5*
CC(=O)Nc1ccc(NC(=O)C(C)OC(=O)C2(c3ccc(Cl)cc3)CCCC2)cc1 (centres undefined)	nt	-6.2	nt	0.0	-4.3
O=C(CSc1ncnc2c1oc1ccccc12)N1CCCc2ccccc21	63.0*	-0.5	-30.0	-6.9	93.6
Cc1cc(C(=O)c2ccc(C(C)(C)C)cc2)c(NC(=O)CCl)s1	nt	-5.0	nt	nt	nt
CCc1nnc(NC(=O)c2ccncc2)s1	-13.3	-1.2	-13.0	-5.3	-2.9
CCOC(=O)c1ccc(NC(=O)c2cn(CCC#N)nc2-c2ccc3c(c2)OCCO3)cc1	nt	-5.0	nt	0.8	6.6
SMILES	Ecoli tolC	Phagocyt inh	E coli WT exp	CD11b adhes enh	Mac1 fbg inh
COc1ccc(-c2csc(N3CCN(C(=O)c4ccco4)CC3)n2)cc1	39.8	-0.3	-6.0	2.2	-16.3
COc1cc2ncnc(NCc3ccccc3)c2cc1OC	nt	-1.0	3.0	-1.0	-12.5
CCCc1ccc(OCc2ccc(C(=O)N3CCN(c4ccccn4)CC3)o2)c(OC)c1	100.0*	-5.8	-14.0	7.1	33.4
CCc1ccc(-c2nc(CSCC(=O)N3CCN(c4ccccn4)CC3)c(C)o2)cc1	34.5	nt	-2.0	nt	nt
O=C(CC12CC3CC(CC(C3)C1)C2)N1CCN(S(=O)(=O)c2cccs2)CC1	nt	-3.1	nt	nt	nt
Cc1ccc2[nH]c(O)c(N=NC(=O)C3CC3c3ccccc3)c2c1Br (centres undefined)	nt	nt	nt	26.3	-14.0
COc1ccc2[nH]c(=O)c(CN(C3CCCCC3)C(c3nnnn3Cc3ccco3)C(C)C)cc2c1 (centres undefined)	19.4	-0.3	-1.0	115.6	-8.5
CCn1c(=O)c(C(=O)Nc2nc3ccccc3[nH]2)c(O)c2ccccc21	5.7	-1.8	1.0	-8.2	96.4*
CC1(c2ccccc2)CC(C)(C)N2C(=O)/C(=C3\SC(=S)NC3=O)c3cccc1c32 (centres undefined)	nt	nt	nt	-4.7	99.8*
O=C(c1ccc(COc2ccccc2Br)o1)N1CCCCCC1	61.3*	1.8	-5.0	2.0	-4.4
C=CCn1cnc2c(c1=O)c1nc3ccccc3nc1n2/N=C/c1cc(OC)c(OC)c(OC)c1	77.2*	-0.2	4.0	-2.2	9.6
